Experimental data published in ChEMBL document CHEMBL1649560, “Beta-lactamase-mediated beta-lactam resistance in Campylobacter species: prevalence of Cj0299 (bla OXA-61) and evidence for a novel beta-Lactamase in C. jejuni” (2009).
In brackets after ≈: the same amount, converted by molar mass.

The compounds below were run on Campylobacter jejuni (assay: Antibacterial activity against bla gene-negative and nitrocefin reaction-positive beta-lactamase harboring Campylobacter jejuni isolate P854 by NCCLS agar doubling dilution method).
Format: functional
In short: (§1)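 MICs of β-lactams by agar doubling dilution following the NCCLS (CLSI) Campylobacter Working Group procedure, with C. jejuni NCTC 11168 and C. coli NCTC 11366 as controls. Isolates were from UK poultry flocks. β-Lactamase status was set by Cj0299 PCR (281-bp amplimer) and by a nitrocefin colour change of sonicated lysate within 5 min, or within 30 min on repeat.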

SMILES | MIC [µg/mL]
CO/N=C(\C(=O)N[C@@H]1C(=O)N2C(C(=O)O)=C(COC(N)=O)CS[C@H]12)c1ccco1 [CEFUROXIME] | 128 (≈ 302 µM)

Each compound was assayed on Campylobacter coli (assay: Antibacterial activity against bla gene-positive and nitrocefin reaction-positive beta-lactamase harboring Campylobacter coli isolate P321 by NCCLS agar doubling dilution method).
Format: functional
In short: as §1

SMILES | MIC [µg/mL]
CO/N=C(\C(=O)N[C@@H]1C(=O)N2C(C(=O)O)=C(COC(N)=O)CS[C@H]12)c1ccco1 [CEFUROXIME] | 64 (≈ 151 µM)

The compounds below were run on Campylobacter jejuni (assay: Antibacterial activity against Campylobacter jejuni isolate P1093 harboring blaOXA-61::cat gene by NCCLS agar doubling dilution method).
Format: functional
In short: (§2)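 Agar doubling dilution MICs (NCCLS/CLSI Campylobacter Working Group method) against Cj0299-inactivated mutants. Mutants were made by transforming the C. jejuni isolate with pCI and selecting on Mueller-Hinton agar with 10 μg/ml chloramphenicol for 3–5 days. Chromosomal insertion was confirmed by PCR with Cj0299 and cat primers.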

SMILES | MIC [µg/mL]
CO/N=C(\C(=O)N[C@@H]1C(=O)N2C(C(=O)O)=C(COC(N)=O)CS[C@H]12)c1ccco1 [CEFUROXIME] | 128 (≈ 302 µM)

Each compound was assayed on Campylobacter jejuni (assay: Antibacterial activity against bla gene-positive and nitrocefin reaction-negative beta-lactamase harboring Campylobacter jejuni isolate P1698 by NCCLS agar doubling dilution method).
Format: functional
In short: as §1

SMILES | MIC [µg/mL]
CO/N=C(\C(=O)N[C@@H]1C(=O)N2C(C(=O)O)=C(COC(N)=O)CS[C@H]12)c1ccco1 [CEFUROXIME] | 64 (≈ 151 µM)

Each compound was assayed on Campylobacter coli (assay: Antibacterial activity against bla-positive and beta-lactamase-weakly positive Campylobacter coli isolate P1627 by NCCLS agar doubling dilution method).
Format: functional
In short: (§3)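 MICs by agar doubling dilution per the NCCLS (now CLSI) Campylobacter Working Group method. Isolates came from UK chicken flocks (feces, ceca or farm environment), 2000–2006. C. jejuni NCTC 11168 and C. coli NCTC 11366 served as control strains. The ampicillin resistance cutoff was 8 μg/ml; BSAC/CLSI Enterobacteriaceae guidelines were used for other agents.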

SMILES | MIC [µg/mL]
CO/N=C(\C(=O)N[C@@H]1C(=O)N2C(C(=O)O)=C(COC(N)=O)CS[C@H]12)c1ccco1 [CEFUROXIME] | 64 (≈ 151 µM)

These compounds were tested on Campylobacter jejuni (assay: Antibacterial activity against bla gene-negative and nitrocefin reaction-negative beta-lactamase harboring Campylobacter jejuni isolate P850 by NCCLS agar doubling dilution method).
Format: functional
In short: as §1

SMILES | MIC [µg/mL]
CO/N=C(\C(=O)N[C@@H]1C(=O)N2C(C(=O)O)=C(COC(N)=O)CS[C@H]12)c1ccco1 [CEFUROXIME] | 128 (≈ 302 µM)

These compounds were tested on Campylobacter jejuni (assay: Antibacterial activity against bla gene-positive and nitrocefin reaction-positive beta-lactamase harboring Campylobacter jejuni isolate P1618 by NCCLS agar doubling dilution method).
Format: functional
In short: as §1

SMILES | MIC [µg/mL]
CO/N=C(\C(=O)N[C@@H]1C(=O)N2C(C(=O)O)=C(COC(N)=O)CS[C@H]12)c1ccco1 [CEFUROXIME] | 256 (≈ 603 µM)

These compounds were tested on Campylobacter jejuni (assay: Antibacterial activity against bla gene-positive and nitrocefin reaction-positive beta-lactamase harboring Campylobacter jejuni isolate P338 by NCCLS agar doubling dilution method).
Format: functional
In short: as §3

SMILES | MIC [µg/mL]
CO/N=C(\C(=O)N[C@@H]1C(=O)N2C(C(=O)O)=C(COC(N)=O)CS[C@H]12)c1ccco1 [CEFUROXIME] | 128 (≈ 302 µM)

The compounds below were run on Campylobacter jejuni (assay: Antibacterial activity against Campylobacter jejuni isolate P270 harboring blaOXA-61::cat gene by NCCLS agar doubling dilution method).
Format: functional

SMILES | MIC [µg/mL]
CO/N=C(\C(=O)N[C@@H]1C(=O)N2C(C(=O)O)=C(COC(N)=O)CS[C@H]12)c1ccco1 [CEFUROXIME] | 64 (≈ 151 µM)

Each compound was assayed on Campylobacter jejuni (assay: Antibacterial activity against bla gene-positive and nitrocefin reaction-positive beta-lactamase harboring Campylobacter jejuni isolate P316 by NCCLS agar doubling dilution method).
Format: functional
In short: as §3

SMILES | MIC [µg/mL]
CO/N=C(\C(=O)N[C@@H]1C(=O)N2C(C(=O)O)=C(COC(N)=O)CS[C@H]12)c1ccco1 [CEFUROXIME] | 64 (≈ 151 µM)

The compounds below were run on Campylobacter coli (assay: Antibacterial activity against bla gene-positive and nitrocefin reaction-positive beta-lactamase harboring Campylobacter coli isolate P1826 by NCCLS agar doubling dilution method).
Format: functional
In short: as §1

SMILES | MIC [µg/mL]
CO/N=C(\C(=O)N[C@@H]1C(=O)N2C(C(=O)O)=C(COC(N)=O)CS[C@H]12)c1ccco1 [CEFUROXIME] | 64 (≈ 151 µM)

Each compound was assayed on Campylobacter jejuni (assay: Antibacterial activity against bla gene-negative and nitrocefin reaction-negative beta-lactamase harboring Campylobacter jejuni isolate P835 by NCCLS agar doubling dilution method).
Format: functional
In short: as §1

SMILES | MIC [µg/mL]
CO/N=C(\C(=O)N[C@@H]1C(=O)N2C(C(=O)O)=C(COC(N)=O)CS[C@H]12)c1ccco1 [CEFUROXIME] | 64 (≈ 151 µM)

The compounds below were run on Campylobacter jejuni (assay: Antibacterial activity against bla gene-positive and nitrocefin reaction-positive beta-lactamase harboring Campylobacter jejuni isolate P790 by NCCLS agar doubling dilution method).
Format: functional
In short: as §3

SMILES | MIC [µg/mL]
CO/N=C(\C(=O)N[C@@H]1C(=O)N2C(C(=O)O)=C(COC(N)=O)CS[C@H]12)c1ccco1 [CEFUROXIME] | 64 (≈ 151 µM)

These compounds were tested on Campylobacter coli (assay: Antibacterial activity against Campylobacter coli by NCCLS agar doubling dilution method).
Format: functional
In short: (§4)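 MICs by agar doubling dilution following the NCCLS (CLSI) Campylobacter Working Group procedure, applied to ampicillin- and amoxicillin-resistant isolates from UK chicken flocks (2000–2006). C. jejuni NCTC 11168 and C. coli NCTC 11366 served as control strains. Resistance was called at an ampicillin cutoff of 8 μg/ml. Other agents were judged against Enterobacteriaceae guidelines (BSAC, CLSI).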

SMILES | MIC50 [µg/mL] | MIC90 [µg/mL]
CO/N=C(\C(=O)N[C@@H]1C(=O)N2C(C(=O)O)=C(COC(N)=O)CS[C@H]12)c1ccco1 [CEFUROXIME] | 128 (≈ 302 µM) | 256 (≈ 603 µM)

What follows are compounds tested on Campylobacter jejuni (assay: Antibacterial activity against bla gene-positive and nitrocefin reaction-positive beta-lactamase harboring Campylobacter jejuni isolate P1093 by NCCLS agar doubling dilution method).
Format: functional
In short: as §1

SMILES | MIC [µg/mL]
CO/N=C(\C(=O)N[C@@H]1C(=O)N2C(C(=O)O)=C(COC(N)=O)CS[C@H]12)c1ccco1 [CEFUROXIME] | 128 (≈ 302 µM)

What follows are compounds tested on Campylobacter jejuni (assay: Antibacterial activity against bla gene-positive and nitrocefin reaction-negative beta-lactamase harboring Campylobacter jejuni NCTC 11168 by NCCLS agar doubling dilution method).
Format: functional
In short: as §1

SMILES | MIC [µg/mL]
CO/N=C(\C(=O)N[C@@H]1C(=O)N2C(C(=O)O)=C(COC(N)=O)CS[C@H]12)c1ccco1 [CEFUROXIME] | 32 (≈ 75.4 µM)

Each compound was assayed on Campylobacter jejuni (assay: Antibacterial activity against bla gene-positive and nitrocefin reaction-positive beta-lactamase harboring Campylobacter jejuni isolate P1650 by NCCLS agar doubling dilution method).
Format: functional
In short: as §1

SMILES | MIC [µg/mL]
CO/N=C(\C(=O)N[C@@H]1C(=O)N2C(C(=O)O)=C(COC(N)=O)CS[C@H]12)c1ccco1 [CEFUROXIME] | 128 (≈ 302 µM)

These compounds were tested on Campylobacter jejuni (assay: Antibacterial activity against Campylobacter jejuni by NCCLS agar doubling dilution method).
Format: functional
In short: as §4

SMILES | MIC50 [µg/mL] | MIC90 [µg/mL]
CO/N=C(\C(=O)N[C@@H]1C(=O)N2C(C(=O)O)=C(COC(N)=O)CS[C@H]12)c1ccco1 [CEFUROXIME] | 128 (≈ 302 µM) | 128 (≈ 302 µM)

Each compound was assayed on Campylobacter jejuni (assay: Antibacterial activity against bla gene-positive and nitrocefin reaction-positive beta-lactamase harboring Campylobacter jejuni isolate P286 by NCCLS agar doubling dilution method).
Format: functional
In short: as §3

SMILES | MIC [µg/mL]
CO/N=C(\C(=O)N[C@@H]1C(=O)N2C(C(=O)O)=C(COC(N)=O)CS[C@H]12)c1ccco1 [CEFUROXIME] | 128 (≈ 302 µM)

The compounds below were run on Campylobacter jejuni (assay: Antibacterial activity against bla gene-positive and nitrocefin reaction-positive beta-lactamase harboring Campylobacter jejuni isolate P305 by NCCLS agar doubling dilution method).
Format: functional
In short: as §3

SMILES | MIC [µg/mL]
CO/N=C(\C(=O)N[C@@H]1C(=O)N2C(C(=O)O)=C(COC(N)=O)CS[C@H]12)c1ccco1 [CEFUROXIME] | 64 (≈ 151 µM)

Each compound was assayed on Campylobacter jejuni (assay: Antibacterial activity against bla gene-positive and nitrocefin reaction-positive beta-lactamase harboring Campylobacter jejuni isolate P285 by NCCLS agar doubling dilution method).
Format: functional
In short: as §3

SMILES | MIC [µg/mL]
CO/N=C(\C(=O)N[C@@H]1C(=O)N2C(C(=O)O)=C(COC(N)=O)CS[C@H]12)c1ccco1 [CEFUROXIME] | 128 (≈ 302 µM)

What follows are compounds tested on Campylobacter jejuni (assay: Antibacterial activity against bla gene-negative and nitrocefin reaction-negative beta-lactamase harboring Campylobacter jejuni isolate P1962 by NCCLS agar doubling dilution method).
Format: functional
In short: as §1

SMILES | MIC [µg/mL]
CO/N=C(\C(=O)N[C@@H]1C(=O)N2C(C(=O)O)=C(COC(N)=O)CS[C@H]12)c1ccco1 [CEFUROXIME] | 64 (≈ 151 µM)

Each compound was assayed on Campylobacter jejuni (assay: Antibacterial activity against Campylobacter jejuni isolate P338 harboring blaOXA-61::cat gene by NCCLS agar doubling dilution method).
Format: functional
In short: as §2

SMILES | MIC [µg/mL]
CO/N=C(\C(=O)N[C@@H]1C(=O)N2C(C(=O)O)=C(COC(N)=O)CS[C@H]12)c1ccco1 [CEFUROXIME] | 128 (≈ 302 µM)

What follows are compounds tested on Campylobacter jejuni (assay: Antibacterial activity against bla gene-positive and nitrocefin reaction-positive beta-lactamase harboring Campylobacter jejuni isolate P1730 by NCCLS agar doubling dilution method).
Format: functional
In short: as §3

SMILES | MIC [µg/mL]
CO/N=C(\C(=O)N[C@@H]1C(=O)N2C(C(=O)O)=C(COC(N)=O)CS[C@H]12)c1ccco1 [CEFUROXIME] | 128 (≈ 302 µM)

The compounds below were run on Campylobacter jejuni (assay: Antibacterial activity against bla gene-negative and nitrocefin reaction-positive beta-lactamase harboring Campylobacter jejuni isolate P843 by NCCLS agar doubling dilution method).
Format: functional
In short: as §1

SMILES | MIC [µg/mL]
CO/N=C(\C(=O)N[C@@H]1C(=O)N2C(C(=O)O)=C(COC(N)=O)CS[C@H]12)c1ccco1 [CEFUROXIME] | 64 (≈ 151 µM)

Each compound was assayed on Campylobacter jejuni (assay: Antibacterial activity against bla gene-positive and nitrocefin reaction-negative beta-lactamase harboring Campylobacter jejuni isolate P1699 by NCCLS agar doubling dilution method).
Format: functional
In short: as §1

SMILES | MIC [µg/mL]
CO/N=C(\C(=O)N[C@@H]1C(=O)N2C(C(=O)O)=C(COC(N)=O)CS[C@H]12)c1ccco1 [CEFUROXIME] | 64 (≈ 151 µM)
